Assay results from ChEMBL document CHEMBL1125823, “2-Phenylindole-linked [2-(aminoalkyl)pyridine]dichloroplatinum(II): complexes with a selective action on estrogen receptor positive mammary tumors” (1991).

Assays:
[1] = biological target: T1, Estrogen receptor (Mus musculus) (UniProt O08537+P19785); assay: Anti-uterotrophic effect in mice as relative uterine weight(mg) at 150 ug; type: functional
Summary of the method: (§1)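 Immature mice received the compound sc per animal on three consecutive days, alone or with 0.4 µg estrone per animal per day. Uteri were taken 24 h after the last injection, Bouin-fixed, dried at 100 °C for 24 h and weighed. Relative uterus weight = dry weight (mg)/body weight (g) × 100; mean of 6-10 animals ± SD; Mann-Whitney U test.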

MCF7 [2] = assay: Effect on [3H]thymidine incorporation into estrogen receptor positive MCF-7 human breast cancer cells at 5x10E-6M; type: functional
Summary of the method: (§2)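 MCF-7 cells in improved MEM with glutamine, gentamycin and 5% newborn calf serum, switched to charcoal-treated serum two weeks ahead; phenol red present; 37 °C, 5% CO2. About 2×10^4 cells plated per well; compound in 0.1% DMF added 2 days later, renewed on day 4; labelled 3 days later with 1 μCi [3H]thymidine per well for 2 h; cpm/dish, mean of six dishes ± SD.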

Mus musculus [3] = species: Mus musculus; assay: Anti-tumor activity in hormone-dependent transplant MXT mammary tumor bearing mice at 12.5 mg (control=197+/-130); type: functional
MCF7 [4] = assay: Effect on Estrogen receptor positive MCF-7 human breast cancer cell proliferation at 5x10E-6M (control = 24.4+/-3.8); type: functional
Summary of the method: (§3)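 MCF-7 cells were kept in MEM with 5% charcoal-treated newborn calf serum and phenol red for 2 weeks, then about 2×10^4 cells were plated per well. Compounds in 0.1% DMF were added 2 days later and renewed on day 4; DMF alone served as control. Coulter cell counts were taken on day 5; mean of six dishes ± SD; % T/C.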

MCF7 [5] = assay: Effect on [3H]thymidine incorporation into estrogen receptor positive MCF-7 human breast cancer cells at 1x10E-6M; type: functional
Summary of the method: (§4)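 MCF-7 cells were grown in MEM with charcoal-treated 5% newborn calf serum and phenol red, then treated with compounds in 0.1% DMF (renewed on day 4) alongside DMF controls. They were labeled 3 days later with 1 µCi [³H]thymidine per well for 2 h, and incorporated radioactivity per dish was measured; mean of six dishes ± SD; % T/C.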

[6] = biological target: T1, Estrogen receptor (Mus musculus); assay: Percent inhibition of estrone stimulated uterotrophic effect in mice at 150 ug; type: functional
Summary of the method: (§5)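 Immature mice given test compound per animal sc on three consecutive days together with 0.4 μg estrone/animal/day. Killed 24 h after last injection; uteri fixed in Bouin, dried 100 °C 24 h and weighed. Inhibition = 100 − [(W_S,T − W_V)/(W_S − W_V) × 100] using relative uterus weights; 6-10 animals; Wilcoxon-Mann-Whitney U test.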

[7] = biological target: T1, Estrogen receptor (Mus musculus); assay: Anti-uterotrophic effect in hormone-dependent transplant MXT bearing mice as relative uterine weight in treated and control mice at 12.5 mg (control=100+/-24); type: functional
MCF7 [8] = assay: Effect on [3H]thymidine incorporation into estrogen receptor positive MCF-7 human breast cancer cells at 1*10^-6 M (control = 10.2+/-1.4); type: functional; summary of the method: as §4
[9] = biological target: T1, Estrogen receptor (Mus musculus); assay: Anti-uterotrophic effect in mice as relative uterine weight(mg) at 15 ug; type: functional; summary of the method: as §1
[10] = biological target: T1, Estrogen receptor (Mus musculus); assay: Uterotrophic effect in mice as relative uterine weight(mg) at 15 ug (control = […]+/-1.7); type: functional, tissue-based
[11] = biological target: T1, Estrogen receptor (Mus musculus); assay: Percent inhibition of estrone stimulated uterotrophic effect in mice at 15 ug; type: functional; summary of the method: as §5
MCF7 [12] = assay: Effect on Estrogen receptor positive MCF-7 human breast cancer cell proliferation at 1x10E-6M (control = 24.4+/-3.8); type: functional; summary of the method: as §3
[13] = biological target: T1, Estrogen receptor (Mus musculus); assay: Uterotrophic effect in mice as relative uterine weight(mg) at 150 ug (control = […]+/-1.7); type: functional, tissue-based
MCF7 [14] = assay: Effect on [3H]thymidine incorporation into estrogen receptor positive MCF-7 human breast cancer cells at 5*10e-6 M (control = 10.2+/-1.4); type: functional; summary of the method: as §2
MCF7 [15] = assay: Effect on Estrogen receptor positive MCF-7 human breast cancer cell proliferation at 5x10E-6M; type: functional; summary of the method: as §3
MCF7 [16] = assay: Effect on Estrogen receptor positive MCF-7 human breast cancer cell proliferation at 1x10E-6M; type: functional; summary of the method: as §3
Mus musculus [17] = species: Mus musculus; assay: Relative tumor weight in treated compared to control mice bearing hormone-dependent transplanted MXT mammary tumors at 12.5 mg
MCF7 [18] = assay: Effect on [3H]thymidine incorporation into estrogen receptor positive MCF-7 human breast cancer cells at 1x10E-6M (control = 48.6+/-3.6); type: functional; summary of the method: as §4
MCF7 [19] = assay: Effect on Estrogen receptor positive MCF-7 human breast cancer cell proliferation at 1x10E-6M (control = 62.7+/-8.8); type: functional; summary of the method: as §3
MCF7 [20] = assay: Effect on Estrogen receptor positive MCF-7 human breast cancer cell proliferation at 5x10E-6M (control = 62.7+/-8.8); type: functional; summary of the method: as §3
MCF7 [21] = assay: Effect on [3H]thymidine incorporation into estrogen receptor positive MCF-7 human breast cancer cells at 5x10E-7M (control=48.6+/-3.6); type: functional; summary of the method: as §2
Mus musculus [22] = species: Mus musculus; assay: Relative tumor weight in treated compared to control mice bearing hormone-dependent transplanted MXT mammary tumors at 12.2 mg
[23] = biological target: T1, Estrogen receptor (Mus musculus); assay: Uterotrophic effect in mice as relative uterine weight(mg) at 150 ug (control = 14.5+/-2.1); type: functional, tissue-based
Summary of the method: (§6)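 Immature mice dosed sc per animal on three consecutive days; vehicle controls. Killed and weighed 24 h after last injection; uteri fixed in Bouin solution 2 h, washed with alcoholic LiCl, dried at 100 °C for 24 h. Relative uterus weight = uterine dry weight (mg)/body weight (g) × 100; mean of 6-10 animals ± SD.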

[24] = biological target: T1, Estrogen receptor (Mus musculus); assay: Uterotrophic effect in mice as relative uterine weight(mg) at 15 ug (control = 14.5+/-2.1); type: functional, tissue-based; summary of the method: as §6
[25] = biological target: T1, Estrogen receptor (Mus musculus); assay: Anti-uterotrophic effect in hormone-dependent transplant MXT bearing mice as relative uterine weight in treated and control mice at 12.2 mg (control=100+/-24); type: functional
MCF7 [26] = assay: Effect on [3H]thymidine incorporation into estrogen receptor positive MCF-7 human breast cancer cells at 5x10E-7M
MCF7 [27] = assay: Effect on [3H]thymidine incorporation into estrogen receptor positive MCF-7 human breast cancer cells at 5x10E-6M (control = 48.6+/-3.6); type: functional; summary of the method: as §2
Mus musculus [28] = species: Mus musculus; assay: Anti-tumor activity in hormone-dependent transplant MXT mammary tumor bearing mice at 12.2 mg (control=197+/-130); type: functional
MCF7 [29] = assay: Effect on Estrogen receptor positive MCF-7 human breast cancer cell proliferation at 5x10E-7M (control = 62.7+/-8.8); type: functional; summary of the method: as §3
MCF7 [30] = assay: Effect on Estrogen receptor positive MCF-7 human breast cancer cell proliferation at 5x10E-7M; type: functional; summary of the method: as §3

T1 sequence (O08537 whole entry, looked up): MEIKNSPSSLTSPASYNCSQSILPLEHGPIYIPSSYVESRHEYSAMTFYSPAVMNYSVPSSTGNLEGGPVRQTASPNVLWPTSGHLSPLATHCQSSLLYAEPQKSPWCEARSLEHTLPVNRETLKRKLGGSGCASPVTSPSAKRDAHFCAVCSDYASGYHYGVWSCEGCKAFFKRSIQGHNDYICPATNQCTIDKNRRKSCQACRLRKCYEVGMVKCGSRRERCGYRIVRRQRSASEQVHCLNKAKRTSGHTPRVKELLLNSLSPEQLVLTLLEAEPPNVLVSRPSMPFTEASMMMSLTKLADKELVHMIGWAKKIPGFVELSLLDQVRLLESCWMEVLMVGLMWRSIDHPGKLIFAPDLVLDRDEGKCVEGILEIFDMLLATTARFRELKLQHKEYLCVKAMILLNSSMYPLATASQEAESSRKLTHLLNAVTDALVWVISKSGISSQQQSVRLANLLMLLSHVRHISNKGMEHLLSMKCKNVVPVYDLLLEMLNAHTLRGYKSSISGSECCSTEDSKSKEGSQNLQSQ
T1 sequence (P19785 whole entry, looked up): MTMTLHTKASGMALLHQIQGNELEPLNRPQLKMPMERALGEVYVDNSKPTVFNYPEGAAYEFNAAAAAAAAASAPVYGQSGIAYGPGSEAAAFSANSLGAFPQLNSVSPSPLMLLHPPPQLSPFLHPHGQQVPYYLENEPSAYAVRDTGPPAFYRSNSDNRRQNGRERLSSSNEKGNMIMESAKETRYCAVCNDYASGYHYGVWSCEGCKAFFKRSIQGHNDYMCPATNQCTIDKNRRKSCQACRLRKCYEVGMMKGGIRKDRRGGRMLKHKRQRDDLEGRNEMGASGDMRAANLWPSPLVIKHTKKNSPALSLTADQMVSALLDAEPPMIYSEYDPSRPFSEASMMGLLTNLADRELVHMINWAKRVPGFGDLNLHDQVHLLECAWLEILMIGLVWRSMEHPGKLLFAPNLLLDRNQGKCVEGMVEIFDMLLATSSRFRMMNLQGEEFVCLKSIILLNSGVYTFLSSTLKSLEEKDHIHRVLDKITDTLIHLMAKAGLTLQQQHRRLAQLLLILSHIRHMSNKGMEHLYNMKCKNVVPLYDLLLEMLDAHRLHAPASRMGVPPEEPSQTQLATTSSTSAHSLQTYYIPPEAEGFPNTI

Cc1c(-c2ccc(O)cc2)n(CCCCCCNC(C)c2ccccn2)c2ccc(O)cc12 (stereo not drawn)
Relative uterus weight [1]: 22.4 mg | T/C (MCF7 [2]): 12% | Tumor weight (Mus musculus [3]): 148 mg | Cell no/dish (MCF7 [4]): 95000 | T/C (MCF7 [5]): 46% | inhibition [6]: 77% | T/C [7]: 96% | Activity (MCF7 [8]): 4600 | Relative uterus weight [9]: 34.2 mg | Relative uterus weight [10]: 14.6 mg | inhibition [11]: 39% | Cell no/dish (MCF7 [12]): 126000 | Relative uterus weight [13]: 20.2 mg | Activity (MCF7 [14]): 1200 | T/C (MCF7 [15]): 39% | T/C (MCF7 [16]): 52% | T/C (Mus musculus [17]): 75%

Oc1ccc(-c2cc3cc(O)ccc3n2CCCCCCNCc2ccccn2)cc1
Activity (MCF7 [18]): 20000 | Relative uterus weight [1]: 46.1 mg | T/C (MCF7 [2]): 20% | Cell no/dish (MCF7 [19]): 334000 | Cell no/dish (MCF7 [20]): 195000 | T/C (MCF7 [5]): 41% | inhibition [6]: 5% | [3H] thymidinecpm/dish (MCF7 [21]): 22800 | T/C (Mus musculus [22]): 80% | Relative uterus weight [23]: 22.1 mg | Relative uterus weight [24]: 13.6 mg | T/C [25]: 78% | Relative uterus weight [9]: 40.6 mg | T/C (MCF7 [26]): 47% | Activity (MCF7 [27]): 9600 | Tumor weight (Mus musculus [28]): 158 mg | inhibition [11]: 18% | T/C (MCF7 [15]): 31% | Cell no/dish (MCF7 [29]): 335000 | T/C (MCF7 [16]): 53% | T/C (MCF7 [30]): 54%
